# Screening results: PubChem, several laboratories
# An excerpt weighted towards active compounds, which were near 3.7% of everything screened.
# Cl transport mod: modulators of human KCC2 chloride dependent transport; Q9H2X9; KCC2 cells, thallium flux FluoZin-2 fluorescence; B-score of Tl+ flux slope (higher = more flux/activation; lower = inhibition) at 10 µM; actives 2.2% (n = 190,000);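 active = thallium flux slope and its plate-corrected score both differing from the plate sample mean at a set confidence after two filtering rounds, in either direction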;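 also: slope of fluorescence scaled to starting intensity during 10 to 20 s after thallium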
# Target sequence (Q9H2X9 whole entry, looked up): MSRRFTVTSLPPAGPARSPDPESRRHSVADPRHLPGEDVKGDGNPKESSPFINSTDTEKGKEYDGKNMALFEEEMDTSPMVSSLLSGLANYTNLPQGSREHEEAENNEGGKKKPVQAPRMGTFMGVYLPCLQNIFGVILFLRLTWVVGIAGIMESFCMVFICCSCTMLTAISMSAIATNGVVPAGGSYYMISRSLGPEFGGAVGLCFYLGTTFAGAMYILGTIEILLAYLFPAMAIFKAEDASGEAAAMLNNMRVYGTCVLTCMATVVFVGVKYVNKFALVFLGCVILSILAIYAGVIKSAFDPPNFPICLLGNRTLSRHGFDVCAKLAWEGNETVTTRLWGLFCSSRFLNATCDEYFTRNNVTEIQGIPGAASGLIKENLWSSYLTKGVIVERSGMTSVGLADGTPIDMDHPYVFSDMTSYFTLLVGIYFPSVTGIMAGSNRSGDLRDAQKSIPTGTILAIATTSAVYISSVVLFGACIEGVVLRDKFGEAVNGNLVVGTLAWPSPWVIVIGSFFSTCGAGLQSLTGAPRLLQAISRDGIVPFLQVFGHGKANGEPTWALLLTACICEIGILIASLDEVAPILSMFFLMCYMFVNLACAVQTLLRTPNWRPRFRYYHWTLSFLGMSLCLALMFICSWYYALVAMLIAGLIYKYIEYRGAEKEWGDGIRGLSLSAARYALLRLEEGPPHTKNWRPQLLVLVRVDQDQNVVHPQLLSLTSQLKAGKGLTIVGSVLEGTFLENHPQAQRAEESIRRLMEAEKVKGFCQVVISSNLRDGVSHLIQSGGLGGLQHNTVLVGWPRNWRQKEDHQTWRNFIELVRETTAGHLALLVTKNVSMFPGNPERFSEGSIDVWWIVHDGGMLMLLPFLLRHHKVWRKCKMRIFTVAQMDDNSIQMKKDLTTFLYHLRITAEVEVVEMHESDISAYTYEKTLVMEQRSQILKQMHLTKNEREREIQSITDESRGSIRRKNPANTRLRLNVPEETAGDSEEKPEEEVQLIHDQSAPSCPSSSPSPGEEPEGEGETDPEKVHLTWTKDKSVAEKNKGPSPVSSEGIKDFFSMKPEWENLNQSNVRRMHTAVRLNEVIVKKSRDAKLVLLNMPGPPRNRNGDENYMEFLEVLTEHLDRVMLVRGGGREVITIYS
# MT stabilizer: microtubule stabilizers in HeLa cells. HeLa tubulin immunostaining HCS, 24 h; share of cells brighter than vehicle mean+2SD. % tubulin-high responders, % at 10 µM. actives 0.83% (n = 200,000);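 active = plate Z-score above 3 for both tubulin-high and condensed-nucleus cell shares, with cell loss under 80%, at 10 µM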;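 also: anti alpha tubulin signal scored within the nucleus-defined area of each cell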
# b-catenin transl: alters nuclear translocation of beta-catenin in HeLa cells; AID 1665; nuclear translocation activity, % at 5 µM; actives 0.3% (n = 190,000); immunofluorescence imaging;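 active = nuclear translocation activity above 50% at 5 µM, with a well cell count of 50 or more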;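 also: per-cell ratio of nuclear to cytoplasmic median beta-catenin stain intensity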
#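 test system = HeLa cells, endogenous beta-catenin | dosing = single 5 µM dose plus 0.02–20 µM confirmation series | times = compound treatment 24 h, 37°C, 5% CO2 | technique = beta-catenin immunofluorescence imaging with DAPI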
# Redox H2O2 prof: compounds producing H2O2 with reducing agent – biochemical, NIH compound library profiling, artefact control for MLSCN library redox annotation, primary screen; DTT-dependent redox cycling H2O2, phenol red/HRP absorbance; 100% = 100 µM peroxide control, 0% = buffer; activation, % at 10 µM; actives 0.03% (n = 200,000);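 active = activation of at least 50% relative to the plate's high and low controls in the primary single-dose screen; inactive = activation below 50%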;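 also: compound incubated with DTT at 0.8 mM final as the reducing agent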
# ROMK primary: modulators of human ROMK potassium channel. P48048. Tet-inducible ROMK, thallium flux fluorescence; actives lie on both sides. B-score at 10 µM. actives 2% (n = 130,000). AID 1918;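 active = signal ratio slope over the read window, or its plate-corrected B-score, at least 3 SD from the plate mean, either direction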;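 also: B-score of the F/F0 ratio slope over 7 to 12 s after thallium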
# A number is an active result; - = inactive; . = no result shown.
SMILES,Cl transport mod,MT stabilizer,b-catenin transl,Redox H2O2 prof,ROMK primary
C[n+]1cccc(C2C(C#N)=C(N)Oc3c2ccc2ccccc32)c1 (configuration not stated),-,.,-,.,-
Cc1cc(C)c(S(=O)(=O)CCC(C)C)c(=O)[nH]1,.,-,-,-,.
COc1cccc(Nc2nc(-c3ccc4c(c3)OCCO4)cs2)c1,.,34,-,-,.
Cc1ccnc(SCc2cc(=O)c(OC(=O)c3ccc(S(=O)(=O)N(C)C)cc3)co2)n1,-,-,-,-,.
O=C(Nc1ccc2c(c1)OCO2)c1ccc(NC2CC2)c([N+](=O)[O-])c1,-,28,-,-,-
COc1ccccc1N(CN1C(=O)c2ccccc2C1=O)C(=O)c1cccc(C)c1,-,-,-,-,.
COc1ccc(OCC(=O)N2CC3(C)CC2CC(C)(C)C3)cc1 (configuration not stated),-,-,.,-,.
O=C(OCCN1C(=O)c2cccc3c(N4CCOCC4)ccc(c23)C1=O)c1cc(Cl)cc(Cl)c1,-,30.4,.,-,.
COc1ccc(-c2noc(=O)n2Cc2cc(C)ccc2C)cc1,-,11,-,-,-
Cc1ccc(S(=O)(=O)/N=C2/NC(=O)/C(=C\c3ccco3)S2)cc1,-,-,-,-,-
CC1=Nc2cc(C(=O)NCc3ccco3)ccc2Sc2ccc(C)cc21,-,-,73,-,-
COC(=O)[C@H](C)NC(=O)NCc1ccccc1,-,.,-,.,.
COc1cc(CN(C2CCCCC2C)S(=O)(=O)c2ccc(S(=O)(=O)NC3CC3)cc2)cc(OC)c1OC (configuration not stated),-,-,-,-,-
CCS(=O)(=O)c1ccc2oc(SCC(=O)NC3CCCC(C)C3C)nc2c1 (configuration not stated),-,-,-,-,-
Cc1ccsc1C(=O)N1CCCC(CCC(=O)N2CCN(c3ccccn3)CC2)C1 (configuration not stated),-,-,-,-,-
O=C(O)c1ccccc1Nc1ccccc1C(=O)O,-,-,.,-,.
Cn1c(-c2ccc(F)cc2)cnc1SCC(=O)N1CCCc2ccccc21,-,-,-,-,-
CC(C)C(=O)NC(=S)N(Cc1ccccc1)Cc1ccccc1,41.7,-,-,-,-
N#Cc1nc(Cl)c(Cl)c(NN)c1Cl,-,.,-,.,-
COc1ccc(C(=O)N(Cc2ccccc2)Cc2cc3cc4c(cc3[nH]c2=O)OCCO4)cc1,.,36,-,-,.
CN1C(=O)C(Cl)(Cl)C(=O)c2ccccc21,-,-,-,-,-
CCc1ccc(/C=C2/SC(=S)N(CC(=O)Nc3nc4ccccc4s3)C2=O)cc1,4.9,-,-,-,.
Cc1ccc(N/C(=N/S(=O)(=O)c2cccs2)c2ccccc2)c(C)c1,-,-,-,-,.
CCOc1ccc(CN(C(=O)c2oc3cc(C)ccc3c2C)C2CCS(=O)(=O)C2)cc1 (configuration not stated),.,41,.,-,-
O=C(NC(=S)Nc1cc(-c2nc3ccccc3[nH]2)ccc1Cl)c1ccc2c(c1)OCO2,-,14,-,-,.
SMILES,Cl transport mod,MT stabilizer,b-catenin transl,Redox H2O2 prof,ROMK primary
COc1ccc(/C=C2\C(=O)N(Cc3ccc(F)cc3)CC(=O)N2Cc2ccccc2)cc1,-,-,-,-,.
O=C(c1ccccc1)c1cc([N+](=O)[O-])ccc1N1CCOCC1,-,-,178,-,.
C/C(=N\Nc1cccc(Cl)c1)c1ccc(-n2ccnc2)cc1,-,-,-,-,-
COc1ccccc1NC(=S)N(CCCN1CCOCC1)Cc1cn(C)c2ccccc12,-,-,-,-,-
CCN(CC)c1nc(C#N)cc(-c2ccc(OC)cc2)n1,-,63.2,-,-,-
O=C(/C=C/c1ccccc1Cl)c1ccccc(=O)c1O,31,-,.,-,-4.2
CC(=O)Nc1ccccc1N(C)S(=O)(=O)c1ccc(C)cc1,-,47.1,-,-,.
COc1ccc(C(=O)/C=C2/c3ccccc3CC(C)(C)N2C)cc1,.,28,.,-,.
COc1ccc(Cn2c(C)nnc2-c2cnn(C)c2N)cc1,-,-,-,-,-
COc1ccc(NS(=O)(=O)c2cccc(NC(=O)c3ccc(Cl)nc3)c2)cc1,-,16,-,-,-
Cc1ccc(C2CC(C(F)F)n3ncc(C(=O)Nc4cnn(Cc5ccccc5C)c4)c3N2)cc1 (configuration not stated),-,28,-,-,-
Cc1ccc(C(=O)CC(=O)c2cccc(F)c2)c(O)c1,22,-,-,-,-
COc1cccc(C(=O)CSc2nnc(COc3cccc4cccnc34)o2)c1,-,-,.,-,-
Cc1ccc(C(=O)NNC(=S)NC(=O)c2ccco2)cc1,55.2,-,-,-,3.59
O=C(NC(=S)Nc1ccccn1)c1cc(-c2ccccc2)nc2ccccc12,21.9,-,-,-,.
COC(=O)c1sc(-c2ccc(Cl)cc2)cc1NC(=O)COCC(=O)O,-,.,-,.,-
CCOC(=O)c1oc2ccccc2c1NC(=O)c1cccc(OC)c1OC,-,33.7,-,-,.
Cc1c(Cc2ccccc2)sc(/N=C/c2ccc3ccccc3c2)c1C(N)=O,-,19.2,100.7,-,-
COc1ccc(S(=O)(=O)Nc2cc3c(cc2C(C)=O)OCO3)cc1,-,42,-,-,-
COc1cc(C2C(C#N)=C(N)Oc3cc(O)ccc32)cc(OC)c1OC (configuration not stated),-,21,.,-,.
Cc1ccc(-c2cc(-c3ccc4c(c3)OCO4)c(C#N)c(N)n2)o1,-,58.9,-,-,.
CN(C(=O)COC(=O)c1ccc2c(c1)OCCO2)c1ccccc1,-,-,-,-,.
Cc1ccc2nc(NCc3ccccc3)[nH]c2c1,-,22,-,-,-
O=C(c1ccccc1)N1CCc2ccccc21,-,-,-,-,.
Cc1ccc(OCC(=O)Nc2ccccc2N2CCCC2)c(C)c1,-,-,-,-,-
O=C(O)CNC(=S)N(Cc1ccccc1)Cc1ccccc1F,-,-,-,-,-
O=C(Cc1cccs1)N/N=C/C(Br)=C/c1ccccc1,.,-,-,-,.
COc1cc(Cl)c(C)cc1NC(=O)CSc1nnc(CCC(=O)O)c(=O)[nH]1,-,-,-,-,-
Nc1nnc(CCOc2ccc(Cl)cc2)s1,-,-,-,-,.
